Screening results from PubChem BioAssay.
Most compounds without a hit are left out; they make up all but 5.1% or so of the library.
APP 5'UTR act: activators of APP 5'UTR luciferase reporter, primary screen, SH-SY5Y cells; AID 1276, 2008; 1% of 190,000 active; SH-SY5Y APP 5'UTR luciferase reporter, luminescence; zero percent = DMSO vehicle wells; activation, % at 2 µM;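 active means activation above a set limit, based on mean plus 3 SD of controls, cut at about 140% in these data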
STAT3 inh-1: IL-6 driven STAT3 reporter inhibitors, primary screen, U3A cells, luciferase, luminescence, MLSCN library; IL-6 STAT3-luciferase reporter; host cell line lacks STAT1; inhibition, % at 5.5 µM; 0.89% of 190,000 active;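 active means inhibition above the mean inhibition across all screened compounds plus 3 SD, cut at about 44% in these data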
STAT1 act: STAT1 signaling activators, primary screen, cell-based, HTS, luciferase reporter; NIH 3T3 STAT1-luciferase reporter, IFN-gamma, luminescence; 100% = IFN-gamma alone, no compound; 2.6% of 200,000 active; activation (% of control), % at 5.5 µM;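 active means activation above the screen-wide mean activation plus 3 SD, cut at about 130% in these data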
STAT3 act: IL-6 driven STAT3 reporter potentiators, primary screen, U3A cells, luciferase, luminescence, MLSCN library. IL-6 STAT3-luciferase reporter; 100% = signal with IL-6 EC80 alone. activation (% of control), % at 5.6 µM. 0.91% of 190,000 active. AID 871, 2007;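 active means activation above the screen-wide mean of compound activation plus 3 SD, cut at about 130% in these data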
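System – human U3A cells carrying STAT3-luciferase construct · Probe or stimulus – Interleukin-6, 33 ng/mL · Schedule – compound 1 h, then IL-6 6 h at 37 °C · Signal – luminescence from STAT3-driven luciferase reporter · Evaluation – percent of IL-6-only median luminescence · Benchmarks – IL-6-only high control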
STAT1 blocker: STAT1 signaling inhibitors, primary screen, cell-based, HTS, luciferase reporter; inhibition, % at 5.5 µM; NIH 3T3 STAT1-luciferase reporter, IFN-gamma, luminescence; 0.35% of 200,000 active;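 active means inhibition above a set limit, the mean inhibition across all tested compounds plus 3 SD, cut at about 34% in these data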
NF-kB expr up: activators of NF-kB expression in neurons, primary screen, cell-based, HTS; fold change at 12.5 µM; human neuronal cells, NF-kB reporter expression; active compounds read high; 1.6% of 190,000 active; AID 1239, 2008; in the data active means fold change above about 3.3
STAT3 inh-2: STAT3 reporter inhibitors, retest of hits, confirmation, U3A cells, luciferase, luminescence | shares compounds with STAT3 inh-1 | IL-6 STAT3 luciferase reporter; cell line lacks STAT1 | inhibition, % at 5.7 µM | 45% of 1,200 active | AID 1265, 2008;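 active means inhibition above the hit cutoff computed for the primary STAT3 screen, cut at about 44% in these data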
NFkB inh STAT3ct: NF-kB reporter inhibitors in human cells, confirmation, counter-screen for STAT3 inhibitor project, cell-based, HEK293T, luciferase, TNF-alpha stimulus. shares compounds with STAT3 inh-1. TNF-alpha induced. inhibition, % at 5.7 µM. 36% of 1,200 active. AID 1308, 2008;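 active means inhibition above the mean of solvent-only control wells plus 3 SD, cutoff set per campaign, cut at about 13% in these data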
STAT1 inh STAT3c: STAT1 reporter inhibitors, IFN-gamma induced, confirmation, counter-screen for STAT3 inhibitor project, cell-based, NIH 3T3, luciferase luminescence; 27% of 1,200 active; shares compounds with STAT3 inh-1; NIH 3T3 STAT1-luciferase reporter; inhibition, % at 5.7 µM;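 active means inhibition above the mean plus 3 SD of solvent-only control wells, limit set per screening run, cut at about 16% in these data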
A number is an active result; . = inactive; / = no result given.

SMILES	APP 5'UTR act	STAT3 inh-1	STAT1 act	STAT3 act	STAT1 blocker	NF-kB expr up	STAT3 inh-2	NFkB inh STAT3ct	STAT1 inh STAT3c
COc1ccc(C(=O)c2ccccc2)c2c(O)ccc(C(=O)c3ccccc3)c12	.	65	.	.	.	.	62	16	.
N#Cc1nc(N2CCCC2)nc(N2CCCC2)n1	.	56	.	.	.	.	56	28	.
CCc1nnc(NC(=O)c2cc3c(s2)CCCCC3)s1	.	.	.	.	.	/	/	/	/
O=C(NCc1ccc(OC(F)(F)F)cc1)C1CC(c2c(Cl)cccc2Cl)=NO1 (stereo not drawn)	.	.	.	.	.	.	/	/	/
COCc1cc(N2CCCC2)nc(-c2ccccc2)n1	.	.	.	.	.	.	/	/	/
Cc1nc2ccc(NS(=O)(=O)c3ccc4c(c3)OCCO4)cc2s1	.	71	.	.	.	.	67	26	28
O=C(NCCc1ccncc1)c1ccccc1F	.	.	.	.	.	.	/	/	/
CC1(C)CC(=O)C=C(NC2=CC3OC(c4ccccc4)OCC3OC2=O)C1 (stereo not drawn)	.	45	.	.	.	.	.	23	18
CC(O)CNC12CC3CC(CC(C3)C1)C2 (stereo not drawn)	.	.	.	.	.	.	/	/	/
CC(C)Oc1ccc(C(=O)NC2=NCCS2)cc1	154	62	.	.	.	8.3	.	.	.
CC(=O)c1c(C)[nH]c(C(=O)Nc2nc(-c3ccc(Cl)cc3)cs2)c1C	.	.	.	.	.	.	/	/	/
C=CCNC(=O)c1ccc(OC2CCN(S(=O)(=O)N(C)C)CC2)cc1	.	.	.	.	.	.	/	/	/
Cc1nc(NCc2ccccn2)c2ccccc2n1	.	49	.	.	.	.	.	.	.
O=C(Nc1nc2ccccc2[nH]1)c1ccc(F)cc1	.	72	.	.	.	.	.	.	.
Cc1ccc(S(=O)(=O)n2[nH]c(=O)c(CCO)c2C)cc1	.	.	.	.	.	.	/	/	/
Cc1nnc(SCC(=O)NC(C)(C)C)n1NCc1c(F)cccc1Cl	.	.	.	.	.	/	/	/	/
Cc1csc(SCC(=O)c2cc(C)n(Cc3cccs3)c2C)n1	.	79	.	.	40	.	52	24	.
O=C(COC(=O)c1cc(S(=O)(=O)N2CCCCC2)ccc1N1CCOCC1)NCCc1ccc(F)cc1	.	.	.	.	.	.	/	/	/
C=CC[n+]1c(-c2ccc(C)cc2)csc1Nc1ccc(NC(C)=O)cc1	.	63	.	.	.	.	52	18	.
Cc1cc(C)c(NC(=O)/C(=C/c2ccccc2)c2ccccc2)c(C)c1	.	.	.	.	.	.	/	/	/
Cc1ccn2cc(-c3ccc4c(c3)NC(=O)CO4)nc2c1	.	46	.	.	.	.	.	.	.
Cc1nc2ccc(NC(=O)c3cc(S(=O)(=O)N(C)c4ccccc4)ccc3Cl)cc2s1	.	55	.	.	.	.	64	26	27
CCCCSCc1nc2ccccn2c1Br	.	.	.	.	.	.	/	/	/
Cc1cc(NC(=O)c2ccc3c(c2)C(=O)N(C2CCCCC2)C3=O)no1	.	.	.	.	.	.	/	/	/
COc1ccc(NS(=O)(=O)c2cc([N+](=O)[O-])ccc2N/N=C\c2c(C)[nH]c3ccccc23)cc1	/	.	.	.	.	.	/	/	/
SMILES	APP 5'UTR act	STAT3 inh-1	STAT1 act	STAT3 act	STAT1 blocker	NF-kB expr up	STAT3 inh-2	NFkB inh STAT3ct	STAT1 inh STAT3c
CCOC(=O)N1CCN(S(=O)(=O)c2cc(OCC(=O)NC3CCCCC3)c(C)cc2Cl)CC1	.	.	.	.	.	.	/	/	/
O=C(COc1ccccc1)Nc1ccncc1	.	.	.	.	.	.	/	/	/
CC(=O)N1CCN(c2ccccc2NC(=O)COc2ccc(Cl)cc2Cl)CC1	.	.	.	.	.	.	/	/	/
CN1CCN(c2ncnc3c2cnn3-c2ccc(Cl)cc2)CC1	.	52.7	.	.	.	.	.	.	.
CCc1ccc(-n2c(C)n[nH]c2=S)cc1	.	.	.	.	.	.	/	/	/
C/C(=N\Nc1ccc([N+](=O)[O-])cc1[N+](=O)[O-])C(C)(C)C(C(=O)O)C(=O)O	.	.	.	.	.	.	/	/	/
COc1cc(CSc2nnnn2-c2ccc(C)cc2)cc(OC)c1OC	.	69	.	.	.	.	70	26	22
COc1ccc(Cl)cc1NC(=O)Nc1cccc([N+](=O)[O-])c1C	.	.	.	.	.	.	/	/	/
C=CCn1c(C)cc(C(=O)COc2ccc(C)nc2[N+](=O)[O-])c1C	.	54	.	.	.	.	.	.	.
C=CCN=c1scc(-c2ccc3c(c2)NC(=O)CO3)n1/N=C(\C)c1ccccn1	.	75	.	.	.	.	74	18	22
Nc1ccc(C(=O)Nc2nccs2)cc1	.	.	.	.	.	.	/	/	/
CCOC(=O)c1ccc(NC(=O)CSc2nc3cccnc3n2C)cc1	.	54	.	.	.	.	.	.	.
Cc1ccc(C(=O)COC(=O)c2cccs2)cc1	198	47	.	.	.	7.5	.	.	.
Cc1nc(-c2coc3cc(C)c(N=O)c(O)c3/c2=N\N)cs1	.	.	.	.	.	.	/	/	/
COc1ccc(NS(=O)(=O)c2cccc(NC(=O)c3ccc(Cl)nc3)c2)cc1	.	86	.	.	.	.	84	38	24
c1csc(CNc2ccc3c(c2)OCCO3)c1	.	86	.	.	.	.	.	.	.
O=C(Oc1ccccc1N1C(=O)C2CCCCC2C1=O)c1ccccc1 (stereo not drawn)	.	68	.	.	.	.	46	.	.
Cc1ccc(C(=O)/C=C/Nc2cccc(O)c2)cc1	138	94	.	.	.	13	90	32	34
CCOC(=O)c1sc(Nc2ccccc2)nc1C	.	.	.	.	.	.	/	/	/
CC[n+]1ccccc1/C=C/c1ccc(N(C)C)cc1	.	68.3	.	.	.	.	60.3	.	.
